Results taken from ChEMBL document CHEMBL1147825, “2H-benzimidazole 1,3-dioxide derivatives: a new family of water-soluble anti-trypanosomatid agents” (J Med Chem, 2006).
Each block holds one compound with its values, some of them ahead of it. Activity calls are given as the source filed them. No cut-off for these calls is given here.

What was measured:
[1] = test system: Leishmania infantum; test: Leishmanicidal activity against Leishmania infantum promastigote form at 100 ug/mL; type: functional
Summary of the method: (§1)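 Promastigotes grown at 28°C in Schneider's medium with 20% FCS, seeded at 10^7 parasites/mL; compound dissolved in minimal DMSO or Tween 80 and diluted in Schneider's medium to a final 100 µg/mL. After 72 h at 28°C, parasites examined by inverted microscopy and compared with compound-free control.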

[2] = test system: Leishmania braziliensis; test: Leishmanicidal activity against Leishmania braziliensis promastigote form at 100 ug/mL; type: functional; summary of the method: as §1
[3] = test system: Trypanosoma cruzi; test: Antitrypanosomatid activity against Trypanosoma cruzi Tulahuen 2 epimastigote form; type: functional, organism-based
Summary of the method: (§2)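 Epimastigotes grown at 28°C in BHI-tryptose with 5% fetal calf serum; 5-day stationary-phase cells inoculated at 1×10^6 cells/mL with compound added from DMSO stock (final DMSO ≤0.4%; control contains 0.4% DMSO). Growth followed by A600; at day 5 absorbance related to control across increasing concentrations; IC50 taken as concentration reducing absorbance ratio to 50%.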

[4] = test system: Trypanosoma cruzi; test: Activity against Trypanosoma cruzi in BALB/c mouse at 30 mg/kg/day after 60 days; type: functional, organism-based
Summary of the method: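 Male BALB/c mice (30 days old, 25-30 g) infected i.p. with 10^3 blood trypomastigotes; oral dosing began 10 days post-infection, 30 mg/kg/day as aqueous PBS solution for 10 days; groups of eight, PBS control group of 10. Mortality recorded daily, parasitemia weekly; anti-T. cruzi antibodies measured serologically (absorbance) at 30 and 60 days post-infection, groups compared by Wilcoxon test.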

[5] = test system: Trypanosoma cruzi; test: Antitrypanosomatid activity against Trypanosoma cruzi Y epimastigote form; type: functional, organism-based; summary of the method: as §2
[6] = test system: J774; test: Cytotoxicity against mouse J774 macrophage at 400 uM; type: functional
Summary of the method: (§3)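 J774 macrophages in RPMI 1640 with 20% heat-inactivated FCS, attached 24 h at 37°C in 5% CO2, then exposed to compound for 48 h. Washed, MTT 0.4 mg/mL 60 min at 37°C, formazan dissolved in DMSO, OD595 read. Each concentration in triplicate with six growth controls; %cytotoxicity corrected for compound-in-medium and medium-only blanks.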

[7] = test system: Trypanosoma cruzi; test: Antitrypanosomatid activity against Trypanosoma cruzi CL Brener epimastigote form; type: functional, organism-based; summary of the method: as §2
[8] = test system: Leishmania amazonensis; test: Leishmanicidal activity against Leishmania amazonensis promastigote form at 100 ug/mL; type: functional; summary of the method: as §1
[9] = test system: Trypanosoma cruzi; test: Antitrypanosomatid activity against Trypanosoma cruzi Tulahuen 2 epimastigote form at 25 uM; type: functional; settings: read-out: GI
Summary of the method: (§4)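 Tulahuen 2 epimastigotes in BHI-tryptose plus 5% FCS at 28°C, inoculated at 1×10^6 cells/mL with compound (25 or 100 µM) from DMSO stock, final DMSO ≤0.4%. Growth over 5 days followed by A600; %GI computed from day-0 and day-5 absorbances of treated vs compound-free control cultures; mean of three experiments.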

[10] = test system: Trypanosoma cruzi; test: Trypanocidal activity against Trypanosoma cruzi CL Brener trypomastigote form in mouse blood at 250 ug/mL; type: functional
Summary of the method: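 Trypomastigotes taken from infected mouse blood; compound in DMSO diluted with PBS to 250 µg/mL, mixed with blood containing 10^6 parasites at 90/10 ratio, incubated 24 h at 4°C. Parasites counted by the Brener method under microscope; gentian violet positive and PBS negative controls.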

[11] = test system: J774; test: Cytotoxicity against mouse J774 macrophage at 40 uM; type: functional; summary of the method: as §3
[12] = test system: Trypanosoma cruzi; test: Antitrypanosomatid activity against Trypanosoma cruzi Tulahuen 2 epimastigote form at 100 uM; type: functional; settings: read-out: GI; summary of the method: as §4
[13] = test system: J774; test: Cytotoxicity against mouse J774 macrophage at 4 uM; type: functional, cell-based; summary of the method: as §3

IC50 [3]: 22.7 µM | IC50 [5]: 14 µM | IC50 [7]: 20 µM
SMILES: CC1(C)[N+]([O-])=c2ccc(C3OCCO3)cc2=[N+]1[O-]
Activity [1]: 100% | Activity [2]: 100% | Activity [4]: Active | Activity [6]: 50% | Activity [8]: 100% | inhibition of growth at 25 µM [9]: 59% | Activity [10]: 28%

IC50 [3]: 4.3 µM | IC50 [5]: 14 µM | IC50 [7]: 9 µM
SMILES: CC1(C)[N+]([O-])=c2ccccc2=[N+]1[O-]
Activity [11]: < 50% | Activity [1]: 100% | Activity [2]: 100% | Activity [6]: Toxic | Activity [8]: 100% | inhibition of growth at 25 µM [9]: 87% | Activity [10]: 10%

SMILES: CCOC(=O)c1[nH]c2ccc([N+](=O)[O-])cc2[n+]1[O-]
Activity [1]: inactive | Activity [2]: inactive | Activity [8]: inactive | Activity [10]: 0%

SMILES: CCCCCOn1c(C)[n+]([O-])c2ccccc21
inhibition of growth at 25 µM [9]: 0% | inhibition of growth at 100 µM [12]: 57%

IC50 [3]: 12.5 µM | IC50 [5]: 11.8 µM | IC50 [7]: 14.5 µM
SMILES: CC1(C)[N+]([O-])=c2ccc(/C=N/O)cc2=[N+]1[O-]
Activity [11]: Not toxic | Activity [1]: 100% | Activity [2]: 100% | Activity [13]: Not toxic | Activity [4]: Active | Activity [6]: Not toxic | Activity [8]: 100% | inhibition of growth at 25 µM [9]: 72% | Activity [10]: 21%

SMILES: O=[N+]([O-])c1ccc2c(c1)[n+]([O-])c1n2CCCC1
inhibition of growth at 25 µM [9]: 0%

IC50 [3]: 28.5 µM | IC50 [5]: 17 µM | IC50 [7]: 25 µM
SMILES: COc1ccc2c(c1)=[N+]([O-])C(C)(C)[N+]=2[O-]
Activity [11]: < 50% | Activity [1]: inactive | Activity [2]: 70% | Activity [6]: Toxic | Activity [8]: 70% | inhibition of growth at 25 µM [9]: 52% | Activity [10]: 34%

IC50 [3]: 8.5 µM | IC50 [7]: 3.4 µM
SMILES: O=C(Cn1ccnc1[N+](=O)[O-])NCc1ccccc1 [BENZNIDAZOLE]
inhibition of growth at 25 µM [9]: 92%

SMILES: O=[N+]([O-])c1ccc2c(c1)[n+]([O-])c1n2CCSC1
inhibition of growth at 25 µM [9]: 0%

SMILES: Cc1n(O)c2ccccc2[n+]1[O-]
Activity [1]: inactive | Activity [2]: 70% | Activity [8]: inactive | inhibition of growth at 25 µM [9]: 0% | inhibition of growth at 100 µM [12]: 0% | Activity [10]: 0%

SMILES: CN(C)c1ccc(C(=C2C=CC(=[N+](C)C)C=C2)c2ccc(N(C)C)cc2)cc1.[Cl-] [GENTIAN VIOLET]
Activity [10]: 100%

SMILES: CCOC(=O)COn1c(C)[n+]([O-])c2cc(/C=C/c3ccccc3)ccc21
inhibition of growth at 25 µM [9]: 8% | inhibition of growth at 100 µM [12]: 11%

SMILES: O=[N+]([O-])c1ccc2c(c1)[n+]([O-])c1n2CCOC1
inhibition of growth at 25 µM [9]: 0%

SMILES: CCOC(=O)c1ccc2[nH]c(C(=O)OCC)[n+]([O-])c2c1
Activity [1]: inactive | Activity [2]: inactive | Activity [8]: inactive | Activity [10]: 50%

IC50 [3]: 8.3 µM | IC50 [5]: 13.8 µM | IC50 [7]: 12 µM
SMILES: CC1(C)[N+]([O-])=c2ccc(Br)cc2=[N+]1[O-]
Activity [11]: < 50% | Activity [6]: Toxic | inhibition of growth at 25 µM [9]: 77%

IC50 [3]: 5.1 µM | IC50 [5]: 13 µM | IC50 [7]: 13.5 µM
SMILES: Cc1ccc2c(c1)=[N+]([O-])C(C)(C)[N+]=2[O-]
Activity [11]: < 50% | Activity [1]: 70% | Activity [2]: 70% | Activity [6]: Toxic | Activity [8]: 70% | inhibition of growth at 25 µM [9]: 85% | Activity [10]: 0%

SMILES: CC1CS(=O)(=O)CCN1/N=C/c1ccc([N+](=O)[O-])o1 (stereo not drawn) [NIFURTIMOX]
inhibition of growth at 25 µM [9]: 93%

IC50 [3]: 3.4 µM | IC50 [5]: 5 µM | IC50 [7]: 6 µM
SMILES: CC1(C)[N+]([O-])=c2ccc(/C=C/c3ccccc3)cc2=[N+]1[O-]
Activity [11]: < 50% | Activity [6]: Toxic | inhibition of growth at 25 µM [9]: 100%

SMILES: Cc1n(O)c2ccc(/C=C/c3ccccc3)cc2[n+]1[O-]
inhibition of growth at 25 µM [9]: 19% | inhibition of growth at 100 µM [12]: 15%

SMILES: CCCCOC(=O)c1[nH]c2ccc([N+](=O)[O-])cc2[n+]1[O-]
Activity [10]: 0%

SMILES: O=[N+]([O-])c1ccc2c(c1)[n+]([O-])c1n2CCC1
inhibition of growth at 25 µM [9]: 0%

SMILES: COc1ccc2c(c1)[n+]([O-])c(C)n2O
Activity [1]: inactive | Activity [2]: inactive | Activity [8]: inactive | inhibition of growth at 25 µM [9]: 0% | inhibition of growth at 100 µM [12]: 24% | Activity [10]: 23%

SMILES: N=C(N)c1ccc(OCCCCCOc2ccc(C(=N)N)cc2)cc1 [PENTAMIDINE]
Activity [1]: 100% | Activity [2]: 100% | Activity [8]: 100%

SMILES: Cc1n(O)c2ccc(Br)cc2[n+]1[O-]
inhibition of growth at 25 µM [9]: 0% | inhibition of growth at 100 µM [12]: 18%

SMILES: CCOC(=O)COn1c(C)[n+]([O-])c2cc(C)ccc21
inhibition of growth at 25 µM [9]: 25% | inhibition of growth at 100 µM [12]: 15%

SMILES: Cc1n(O)c2ccc(Cl)cc2[n+]1[O-]
inhibition of growth at 25 µM [9]: 0% | inhibition of growth at 100 µM [12]: 8%

SMILES: Cc1ccc2c(c1)[n+]([O-])c(C)n2O
Activity [1]: inactive | Activity [2]: inactive | Activity [8]: inactive | inhibition of growth at 25 µM [9]: 0% | inhibition of growth at 100 µM [12]: 0% | Activity [10]: 0%

SMILES: CCOC(=O)COn1c(C)[n+]([O-])c2ccccc21
inhibition of growth at 25 µM [9]: 1% | inhibition of growth at 100 µM [12]: 12%

SMILES: CCCCCCNC(=O)N/N=C/c1ccc2c(c1)=[N+]([O-])C(C)(C)[N+]=2[O-]
inhibition of growth at 25 µM [9]: 69%
